Measured values as given in ChEMBL document CHEMBL1153234, “Synthesis and biological evaluation of nitrogen-containing chalcones as possible anti-inflammatory and antioxidant agents” (Bioorg Med Chem Lett, 2010).
The source made the active and inactive calls. No cut-off for these calls is given here.

Experiments:
[1] = test system: Radical scavenging activity; test: Antioxidant activity assessed as DPPH radical scavenging activity at 10 uM; assay type: functional
Summary of the method: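 Test sample from a 1 mM stock in absolute ethanol was mixed with DPPH radical (10^-4 M in absolute ethanol). Absorbance was read at 517 nm after 20 min. Quercetin served as reference. Values are means of n = 2.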

[2] = Inhibition of trypsin at 10 uM
Summary of the method: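 Trypsin (0.075 mg/mL) was preincubated 20 min with test sample from a 1 mM stock. The reaction was stopped with 5% trichloroacetic acid and centrifuged. Acid-soluble protein was measured by the Lowry method. Salicylic acid (10^-6 M) was the reference. Values are means of n = 2.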

[3] = molecular target: T1, Prostaglandin G/H synthase 2 (Ovis aries) (UniProt P79208); test: Inhibition of ovine COX2 at 1 mM by colorimetric assay
T1 sequence (whole entry): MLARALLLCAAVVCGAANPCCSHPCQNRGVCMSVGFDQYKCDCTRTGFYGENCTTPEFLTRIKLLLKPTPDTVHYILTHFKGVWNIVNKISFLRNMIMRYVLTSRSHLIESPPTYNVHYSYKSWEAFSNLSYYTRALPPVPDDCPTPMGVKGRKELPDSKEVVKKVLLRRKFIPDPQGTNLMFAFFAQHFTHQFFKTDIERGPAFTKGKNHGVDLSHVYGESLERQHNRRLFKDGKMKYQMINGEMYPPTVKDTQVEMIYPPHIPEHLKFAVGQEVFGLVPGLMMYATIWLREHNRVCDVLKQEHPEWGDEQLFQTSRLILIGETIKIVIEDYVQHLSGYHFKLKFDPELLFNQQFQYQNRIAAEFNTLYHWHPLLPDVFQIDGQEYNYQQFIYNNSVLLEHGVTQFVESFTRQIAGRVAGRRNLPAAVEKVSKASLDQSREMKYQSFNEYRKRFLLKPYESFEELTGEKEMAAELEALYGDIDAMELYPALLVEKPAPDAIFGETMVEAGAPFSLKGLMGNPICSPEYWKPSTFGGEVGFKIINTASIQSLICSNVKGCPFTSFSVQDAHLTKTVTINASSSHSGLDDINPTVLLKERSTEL
Summary of the method: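 Ovine COX-2 was tested with a colorimetric screening kit. Enzyme, heme and assay buffer were preincubated 5 min at 25 °C with test sample added from a 1 mM solution. Colorimetric substrate and arachidonic acid were then added, followed by a further 5 min at 25 °C. Absorbance was read at 590 nm, and % activity = inhibitor-well/no-inhibitor-well absorbance × 100. Values are means of n = 2.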

[4] = molecular target: T2, Beta-glucuronidase (Homo sapiens) (UniProt P08236); test: Inhibition of beta-glucuronidase at 10 uM
T2 sequence (whole entry): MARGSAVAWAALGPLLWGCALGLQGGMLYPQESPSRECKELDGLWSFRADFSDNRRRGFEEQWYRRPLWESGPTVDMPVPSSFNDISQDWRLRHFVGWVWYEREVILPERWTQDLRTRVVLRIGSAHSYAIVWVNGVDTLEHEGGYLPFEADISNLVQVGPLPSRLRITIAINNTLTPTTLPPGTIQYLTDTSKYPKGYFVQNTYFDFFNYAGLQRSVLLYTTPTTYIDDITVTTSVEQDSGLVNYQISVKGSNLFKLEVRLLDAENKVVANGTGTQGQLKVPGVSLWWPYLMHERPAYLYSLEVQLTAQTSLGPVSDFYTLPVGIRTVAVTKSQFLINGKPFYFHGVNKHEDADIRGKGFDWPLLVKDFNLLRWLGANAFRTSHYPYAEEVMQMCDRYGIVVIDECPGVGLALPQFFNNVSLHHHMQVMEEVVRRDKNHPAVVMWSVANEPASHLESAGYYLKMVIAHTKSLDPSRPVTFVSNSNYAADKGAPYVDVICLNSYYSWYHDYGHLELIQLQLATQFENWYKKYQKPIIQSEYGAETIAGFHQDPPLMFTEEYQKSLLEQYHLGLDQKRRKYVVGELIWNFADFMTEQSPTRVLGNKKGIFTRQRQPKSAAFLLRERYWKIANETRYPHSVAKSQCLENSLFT
Summary of the method: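 Test sample from a 1 mM stock in 0.1 M acetate buffer pH 7.4 was preincubated 5 min at 37 °C with 2.5 mM p-nitrophenyl β-D-glucopyranosiduronic acid. β-Glucuronidase was then added and the mixture incubated 30 min. The reaction was stopped with 0.5 N NaOH and read at 410 nm. Salicylic acid (1 mM) was the reference. Values are means of n = 2.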

[5] = molecular target: T3, Prostaglandin G/H synthase 1 (Ovis aries) (UniProt P05979); settings: at 1 mM
T3 sequence (whole entry): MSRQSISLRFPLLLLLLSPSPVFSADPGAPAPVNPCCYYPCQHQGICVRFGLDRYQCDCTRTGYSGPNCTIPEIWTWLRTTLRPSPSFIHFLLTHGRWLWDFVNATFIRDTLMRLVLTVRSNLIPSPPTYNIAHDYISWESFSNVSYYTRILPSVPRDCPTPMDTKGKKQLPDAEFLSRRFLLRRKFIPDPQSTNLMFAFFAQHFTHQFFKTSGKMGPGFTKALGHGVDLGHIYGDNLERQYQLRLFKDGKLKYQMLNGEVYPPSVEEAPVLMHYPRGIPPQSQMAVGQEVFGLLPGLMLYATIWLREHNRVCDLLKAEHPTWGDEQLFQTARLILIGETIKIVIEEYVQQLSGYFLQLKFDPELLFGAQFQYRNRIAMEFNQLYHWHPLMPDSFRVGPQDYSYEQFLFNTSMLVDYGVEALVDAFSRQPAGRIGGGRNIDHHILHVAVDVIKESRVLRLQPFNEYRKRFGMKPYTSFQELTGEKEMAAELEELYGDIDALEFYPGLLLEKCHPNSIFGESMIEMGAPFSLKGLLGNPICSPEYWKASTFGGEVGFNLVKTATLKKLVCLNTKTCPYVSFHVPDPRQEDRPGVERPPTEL

`COc1cc(OC)c(C(=O)/C=C/c2cccc(Cl)c2)c(O)c1CN1CCCCC1` gave an Activity [1] of 20.9%, an inhibition [2] of 0.5% and an inhibition [3] of 87.9%. It also gave an inhibition [4] of 66% and an inhibition [5] of 25.2%.

With `COc1cc(OC)c(C(=O)/C=C/c2ccccc2Cl)c(O)c1CN1CCCC1` the Activity [1] was 7.89%, the inhibition [2] was 0.8% and the inhibition [3] was 42.5%. For the same molecule, the inhibition [4] was 32.4%.

In the case of `COc1cc(OC)c(C(=O)/C=C/c2ccccc2F)c(O)c1CN1CCN(C)CC1`, the Activity [1] is reported as 35.3%, the inhibition [2] is reported as “inactive” and the inhibition [3] is reported as 44.9%. For the same molecule, the inhibition [4] was “inactive” and the inhibition [5] was 19.2%.

With `COc1cc(OC)c(C(=O)/C=C/c2cccc(F)c2)c(O)c1CN1CCCCC1` the Activity [1] was 14.6%, the inhibition [3] was 21.7% and the inhibition [4] was 7.06%.

Molecule `COc1cc(OC)c(C(=O)/C=C/c2cccc(F)c2)c(O)c1CN1CCOCC1` has an Activity [1] of 24%, an inhibition [2] of 19.5% and an inhibition [3] of 38.9%. For the same molecule, the inhibition [4] was 10.8%.

With `O=C(O)c1ccccc1O` the inhibition [2] was 89.2% and the inhibition [4] was 23.3%.

Molecule `COc1cc(OC)c(C(=O)/C=C/c2ccccc2Br)c(O)c1CN1CCCCC1` has an Activity [1] of 58.3%, an inhibition [2] of 2.1% and an inhibition [3] of 69.8%. It also gave an inhibition [4] of 39.9%.

For `COc1cc(OC)c(C(=O)/C=C/c2cccc(Br)c2)c(O)c1CN1CCCCC1`, the Activity [1] was 33%, the inhibition [2] was 2.8% and the inhibition [3] was 87.5%. For the same molecule, the inhibition [4] was 15.4% and the inhibition [5] was 21.7%.

`COc1cc(OC)c(C(=O)/C=C/c2cccc(Br)c2)c(O)c1CN1CCCC1` showed an Activity [1] of 35.7%, an inhibition [2] of 1.3% and an inhibition [3] of 19.9%. For the same molecule, the inhibition [4] was 59.8%.

Molecule `COc1cc(OC)c(C(=O)/C=C/c2ccccc2Cl)c(O)c1CN1CCN(C)CC1` has an Activity [1] of 10.8%, an inhibition [2] of 0.1% and an inhibition [3] of 68.8%. The inhibition [4] was 35.5% and the inhibition [5] was 11.9%.

`COc1cc(OC)c(C(=O)/C=C/c2ccccc2Br)c(O)c1CN1CCCC1` showed an Activity [1] of 25%, an inhibition [2] of 1.5% and an inhibition [3] of 20.4%. For the same molecule, the inhibition [4] was 34.7%.

With `COc1cc(OC)c(C(=O)/C=C/c2ccccc2Cl)c(O)c1CN1CCOCC1` the Activity [1] was 24.8%, the inhibition [2] was “inactive” and the inhibition [3] was 25.6%. The inhibition [4] was 48.1%.

`COc1cc(OC)c(C(=O)/C=C/c2cccc(F)c2)c(O)c1CN1CCCC1` gave an Activity [1] of 11.7%, an inhibition [2] of 1.3% and an inhibition [3] of 21.4%. It also gave an inhibition [4] of 19.4%.

`COc1cc(OC)c(C(=O)/C=C/c2cccc(Cl)c2)c(O)c1CN1CCOCC1` showed an Activity [1] of 21.9%, an inhibition [2] of 1.1% and an inhibition [3] of 48.2%. The inhibition [4] was 13.9%.

For `COc1cc(OC)c(C(=O)/C=C/c2ccccc2Br)c(O)c1CN1CCOCC1`, the Activity [1] was 16.7%, the inhibition [2] was 1.6% and the inhibition [3] was 42.3%. For the same molecule, the inhibition [4] was 32.8%.

Molecule `COc1cc(OC)c(C(=O)/C=C/c2cccc(Cl)c2)c(O)c1CN1CCN(C)CC1` has an Activity [1] of 5.2%, an inhibition [2] of 1.3% and an inhibition [3] of 77.8%. For the same molecule, the inhibition [4] was 23.7% and the inhibition [5] was 28.7%.

With `COc1cc(OC)c(C(=O)/C=C/c2ccccc2F)c(O)c1CN1CCCCC1` the Activity [1] was “inactive”, the inhibition [2] was 1.4% and the inhibition [3] was 19.9%. The inhibition [4] was 56.6%.

Molecule `COc1cc(OC)c(C(=O)/C=C/c2ccccc2Br)c(O)c1CN1CCN(C)CC1` has an Activity [1] of 27.8%, an inhibition [2] of 1.2% and an inhibition [3] of 48.9%. For the same molecule, the inhibition [4] was 42%.

For `COc1cc(OC)c(C(=O)/C=C/c2cccc(F)c2)c(O)c1CN1CCN(C)CC1`, the Activity [1] was 18.4%, the inhibition [2] was “inactive” and the inhibition [3] was 24.6%. The inhibition [4] was 26.7%.

`CC(=O)Oc1ccccc1C(=O)O` showed an inhibition [3] of 35.1%.

In the case of `COc1cc(OC)c(C(=O)/C=C/c2ccccc2F)c(O)c1CN1CCOCC1`, the Activity [1] is reported as 19.2%, the inhibition [2] is reported as 2% and the inhibition [3] is reported as 27.1%. For the same molecule, the inhibition [4] was 21.8%.

In the case of `COc1cc(OC)c(C(=O)/C=C/c2cccc(Br)c2)c(O)c1CN1CCN(C)CC1`, the Activity [1] is reported as 37%, the inhibition [2] is reported as 1.4% and the inhibition [3] is reported as 33.3%. The inhibition [4] was 75.4%.

`O=c1c(O)c(-c2ccc(O)c(O)c2)oc2cc(O)cc(O)c12` showed an Activity [1] of 86.3%.

For `COc1cc(O)c(CN2CCCC2)c(O)c1C(=O)/C=C/c1ccccc1F`, the Activity [1] was 32.9%, the inhibition [2] was 1.2% and the inhibition [3] was 21.4%. For the same molecule, the inhibition [4] was “inactive”.

For `COc1cc(OC)c(C(=O)/C=C/c2cccc(Br)c2)c(O)c1CN1CCOCC1`, the Activity [1] was 10.1%, the inhibition [2] was 1.2% and the inhibition [3] was 22.4%. The inhibition [4] was 29.3%.

With `COc1cc(OC)c(C(=O)/C=C/c2ccccc2Cl)c(O)c1CN1CCCCC1` the Activity [1] was 18.4%, the inhibition [2] was 0.7% and the inhibition [3] was 91.5%. For the same molecule, the inhibition [4] was 31.2% and the inhibition [5] was 30.4%.

For `COc1cc(OC)c(C(=O)/C=C/c2cccc(Cl)c2)c(O)c1CN1CCCC1`, the Activity [1] was 3.1%, the inhibition [2] was 0.9% and the inhibition [3] was 29.6%. It also gave an inhibition [4] of 14.8%.
